Calls of active or inactive are those of the source.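 Rule for the calls, unless noted: active = viability loss from added drug above about 55%, and viability with drug at most 40%, in both replicates (limit read from the data, passing the limit was not always enough); inconclusive = both conditions met in only one replicate; inactive = neither replicate meets both conditions.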
What was measured:
[1] = Her2 expression decrease, cell viability multiplex – SKBR3 breast tumor cells, AlphaScreen, ATP viability, primary screen (AID 461;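 active = Her2 level under about 52% in both replicate screens, with viability over 70% of control, limit read from the data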;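 for Her2 level: lower value means less Her2 protein in the cells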;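 for viability: percent of carrier control wells set as 100% viability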); settings: SKBR3 Her2 protein level, 18-24 h, measured here: SKBR3 viability, ATP luminescence, at 10 µM
[2] = target: Receptor tyrosine-protein kinase erbB-2 (Homo sapiens) (UniProt P04626); assay: as above; settings: 18-24 h, at 10 µM, stronger effect = lower value
[3] = reduced viability of SK-BR-3 breast cancer cells – cell-based, 24 h, human, pilot screen (AID 572;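 active = viability at or below 10% of carrier control in both of two separate runs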;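 note: compound exposure lasted between 18 and 24 h rather than exactly 24 h; 100% = carrier-treated control wells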); settings: SK-BR-3 viability, CellTiter-Glo luminescence, at 10 µM, stronger effect = lower value
[4] = HUVEC growth inhibition – cell-based, human, primary screen (AID 575;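 active = viability at or below 30% in both replicate assays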;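 note: 100% = median of untreated cell wells with 0.1% DMSO on each plate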); settings: HUVEC proliferation, CellTiter-Glo luminescence, 72 h; at 10 µM; stronger effect = lower value
Outline: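 Material: primary human umbilical vein endothelial cells / Schedule: 72 h exposure, 37 °C, 5% CO2, 30 min RT equilibration / Signal: ATP-based CellTiter-Glo luminescent read / Read-out basis: percent of median DMSO-control luminescence / Control set: 32 DMSO-only cell-control wells (high), 32 MePR drug-control wells (low) per plate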

[5] = H69AR cell proliferation blockers – human, duplicate replicates, primary screen (AID 580;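 active = viability at or under a set limit in both replicates, limit being median viability minus 3 SD, cut at about 48% in these data, passing the limit was not always enough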;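 note: 100% = mean luminescence of untreated wells and 0% = no signal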); settings: H69AR lung tumor cells viability, ATP luminescence, 72 h; at 10 µM; stronger effect = lower value
[6] = MRP1 drug-resistance reversers in H69AR cells – cell-based, doxorubicin co-treatment, pilot screen (AID 601); settings: CellTiter-Glo, 72 h, at 10 µM; for differential viability (reversal): stronger effect = higher value
[7] = yeast transport mutant growth inhibition pilot in 384-well plates, post-Golgi transport modulator project (AID 636; in the data active = inhibition above about 31%); settings: absorbance 615 nm, about 18 h, stronger effect = higher value
[8] = growth suppression of yeast trafficking mutant, preliminary HTS, modulators of trafficking downstream of Golgi apparatus project, 1536-format plate, OD 615 nm (AID 637; in the data active = inhibition above about 30%); settings: yeast transport mutant growth, absorbance 615 nm, 18 h; stronger effect = higher value
[9] = H69AR cells + 2 uM doxorubicin, measured here: viability with 2 uM doxorubicin, stronger effect = lower value
[10] = H69AR cells, compound alone cytotoxicity

Receptor tyrosine-protein kinase erbB-2 (Homo sapiens), sequence (P04626 whole entry, looked up): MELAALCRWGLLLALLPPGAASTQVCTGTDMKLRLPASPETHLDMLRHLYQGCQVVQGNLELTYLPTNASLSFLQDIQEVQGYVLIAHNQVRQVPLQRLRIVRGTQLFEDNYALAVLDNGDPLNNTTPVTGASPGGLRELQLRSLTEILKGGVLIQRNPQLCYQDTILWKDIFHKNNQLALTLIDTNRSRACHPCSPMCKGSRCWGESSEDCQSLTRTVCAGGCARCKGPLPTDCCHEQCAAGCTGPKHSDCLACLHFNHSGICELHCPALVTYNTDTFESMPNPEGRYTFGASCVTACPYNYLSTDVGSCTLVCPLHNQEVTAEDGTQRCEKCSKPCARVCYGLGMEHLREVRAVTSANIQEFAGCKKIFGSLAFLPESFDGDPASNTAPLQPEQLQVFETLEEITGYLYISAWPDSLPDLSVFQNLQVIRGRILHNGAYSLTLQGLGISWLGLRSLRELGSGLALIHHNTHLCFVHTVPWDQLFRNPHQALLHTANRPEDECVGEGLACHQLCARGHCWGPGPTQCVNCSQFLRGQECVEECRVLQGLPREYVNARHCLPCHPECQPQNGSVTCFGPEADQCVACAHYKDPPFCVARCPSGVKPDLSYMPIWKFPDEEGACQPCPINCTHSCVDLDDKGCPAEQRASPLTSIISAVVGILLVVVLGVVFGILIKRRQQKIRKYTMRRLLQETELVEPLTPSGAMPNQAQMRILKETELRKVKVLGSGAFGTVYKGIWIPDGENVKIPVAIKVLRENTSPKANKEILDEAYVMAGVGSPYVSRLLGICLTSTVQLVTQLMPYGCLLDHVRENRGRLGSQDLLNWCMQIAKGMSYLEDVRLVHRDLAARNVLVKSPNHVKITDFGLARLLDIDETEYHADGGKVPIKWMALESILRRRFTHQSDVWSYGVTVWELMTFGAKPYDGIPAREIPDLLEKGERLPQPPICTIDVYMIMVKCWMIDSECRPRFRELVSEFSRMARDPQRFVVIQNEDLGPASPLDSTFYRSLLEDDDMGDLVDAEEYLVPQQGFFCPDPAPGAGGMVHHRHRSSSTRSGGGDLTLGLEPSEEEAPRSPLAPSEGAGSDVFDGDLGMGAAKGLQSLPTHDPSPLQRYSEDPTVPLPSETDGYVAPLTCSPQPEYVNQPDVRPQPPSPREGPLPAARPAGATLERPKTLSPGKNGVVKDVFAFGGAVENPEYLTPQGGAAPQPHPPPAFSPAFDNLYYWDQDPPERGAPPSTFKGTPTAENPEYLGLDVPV

SMILES: CCN(c1ccc(OC)cc1)S(=O)(=O)c1ccc2c(c1)CCN2C(=O)CCC(=O)O
- viability [1]: 115%
- Her2 level [2]: 97.5% (inactive)
- viability [3]: 115% (inactive)
- viability [4]: 88.9% (inactive)
- viability [5]: 92.4% (inactive)
- differential viability (reversal) ([6]; H69AR cells + 2 uM doxorubicin): 2.4% (inactive)
- viability [6, 9]: 90%
- viability [6, 10]: 92.4%
- inhibition [7]: -3.55% (inactive)
- inhibition [8]: -2.06% (inactive)

SMILES: CC(c1nnc(SCC(=O)Nc2sccc2C#N)n1-c1ccc(Cl)cc1)N(C)C (stereo not given)
- viability [1]: 103%
- Her2 level [2]: 74% (inactive)
- viability [3]: 103% (inactive)
- viability [4]: 91.8% (inactive)
- viability [5]: 75.4% (inactive)
- differential viability (reversal) ([6]; H69AR cells + 2 uM doxorubicin): -5.88% (inactive)
- viability [6, 9]: 81.2%
- viability [6, 10]: 75.4%
- inhibition [7]: -3.68% (inactive)
- inhibition [8]: 0.79% (inactive)

SMILES: O=C(Cn1c(=O)n(Cc2ccc3c(c2)OCO3)c(=O)c2ccccc21)N1CCCc2ccccc21
- viability [1]: 87.5%
- Her2 level [2]: 80.5% (inactive)
- viability [3]: 87.5% (inactive)
- viability [4]: 66.5% (inactive)
- viability [5]: 82.2% (inactive)
- differential viability (reversal) ([6]; H69AR cells + 2 uM doxorubicin): 3.96% (inactive)
- viability [6, 9]: 78.3%
- viability [6, 10]: 82.2%
- inhibition [7]: -0.39% (inactive)
- inhibition [8]: 1.8% (inactive)

SMILES: CC(C)NC(=O)CSc1nc2ccccc2n1-c1ccccc1
- viability [1]: 88.5%
- Her2 level [2]: 101% (inactive)
- viability [3]: 88.5% (inactive)
- viability [4]: 100% (inactive)
- viability [5]: 84.3% (inactive)
- differential viability (reversal) ([6]; H69AR cells + 2 uM doxorubicin): -8.05% (inactive)
- viability [6, 9]: 92.4%
- viability [6, 10]: 84.3%
- inhibition [7]: 2.86% (inactive)
- inhibition [8]: -4.13% (inactive)

SMILES: Cn1c(SCC(=O)N2CCN(c3cccc(Cl)c3)CC2)nnc1-c1ccncc1
- viability [1]: 84%
- Her2 level [2]: 76% (inactive)
- viability [3]: 84% (inactive)
- viability [4]: 49.4% (inactive)
- viability [5]: 79.8% (inactive)
- differential viability (reversal) ([6]; H69AR cells + 2 uM doxorubicin): -18.5% (inactive)
- viability [6, 9]: 98.3%
- viability [6, 10]: 79.8%
- inhibition [7]: 3.59% (inactive)
- inhibition [8]: -1.33% (inactive)

SMILES: O=C(O)c1ccc(COc2c(F)c(F)cc(F)c2F)cc1
- viability [1]: 114%
- Her2 level [2]: 93.5% (inactive)
- viability [3]: 114% (inactive)
- viability [4]: 101% (inactive)
- viability [5]: 103% (inactive)
- differential viability (reversal) ([6]; H69AR cells + 2 uM doxorubicin): 0.99% (inactive)
- viability [6, 9]: 102%
- viability [6, 10]: 103%
- inhibition [7]: -5.73% (inactive)
- inhibition [8]: -0.79% (inactive)

SMILES: COc1ccccc1C(=O)n1nc(-c2ccccc2)nc1N
- viability [1]: 91%
- Her2 level [2]: 90% (inactive)
- viability [3]: 91% (inactive)
- viability [4]: 110% (inactive)
- viability [5]: 87.9% (inactive)
- differential viability (reversal) ([6]; H69AR cells + 2 uM doxorubicin): -2.62% (inactive)
- viability [6, 9]: 90.5%
- viability [6, 10]: 87.9%
- inhibition [7]: -3.29% (inactive)
- inhibition [8]: 3.77% (inactive)

SMILES: Cc1ccc(CNC(=O)C2CCCN(S(=O)(=O)c3cccnc3)C2)cc1 (stereo not given)
- viability [1]: 92.5%
- Her2 level [2]: 109% (inactive)
- viability [3]: 92.5% (inactive)
- viability [4]: 104% (inactive)
- viability [5]: 99.6% (inactive)
- differential viability (reversal) ([6]; H69AR cells + 2 uM doxorubicin): 10.6% (inactive)
- viability [6, 9]: 89%
- viability [6, 10]: 99.6%
- inhibition [7]: -0.26% (inactive)
- inhibition [8]: -4.18% (inactive)

SMILES: Cc1oc(-c2ccccc2F)nc1CS(=O)(=O)CC(=O)N1CCN(Cc2ccccc2)CC1
- viability [1]: 77.5%
- Her2 level [2]: 91.5% (inactive)
- viability [3]: 77.5% (inactive)
- viability [4]: 102% (inactive)
- viability [5]: 90.2% (inactive)
- differential viability (reversal) ([6]; H69AR cells + 2 uM doxorubicin): -1.19% (inactive)
- viability [6, 9]: 91.4%
- viability [6, 10]: 90.2%
- inhibition [7]: -3.07% (inactive)
- inhibition [8]: -0.98% (inactive)

SMILES: COc1ccccc1NC(=O)CSc1nnc(CC(=O)Nc2ccccc2)n1C
- viability [1]: 96%
- Her2 level [2]: 80.5% (inactive)
- viability [3]: 96% (inactive)
- viability [4]: 113% (inactive)
- viability [5]: 91% (inactive)
- differential viability (reversal) ([6]; H69AR cells + 2 uM doxorubicin): -2.08% (inactive)
- viability [6, 9]: 93.1%
- viability [6, 10]: 91%
- inhibition [7]: -2.99% (inactive)
- inhibition [8]: -2% (inactive)

SMILES: COCCOC(=O)/C=C1/NC(=O)CS1
- viability [1]: 96.5%
- Her2 level [2]: 94.5% (inactive)
- viability [3]: 96.5% (inactive)
- viability [4]: 106% (inactive)
- viability [5]: 93.8% (inactive)
- differential viability (reversal) ([6]; H69AR cells + 2 uM doxorubicin): 4.28% (inactive)
- viability [6, 9]: 89.6%
- viability [6, 10]: 93.8%
- inhibition [7]: -5.6% (inactive)
- inhibition [8]: 1.48% (inactive)

SMILES: COCCN(CC(=O)NCc1ccccc1)C(=O)CCC(=O)Nc1ccccn1
- viability [1]: 112%
- Her2 level [2]: 90.5% (inactive)
- viability [3]: 112% (inactive)
- viability [4]: 103% (inactive)
- viability [5]: 92.9% (inactive)
- differential viability (reversal) ([6]; H69AR cells + 2 uM doxorubicin): 1.44% (inactive)
- viability [6, 9]: 91.5%
- viability [6, 10]: 92.9%
- inhibition [7]: -4.8% (inactive)
- inhibition [8]: 1.94% (inactive)

SMILES: CCCCOc1ccc(NC(=O)Cn2c(=O)ccc3c(C)cc(C)nc32)cc1
- viability [1]: 102%
- Her2 level [2]: 104% (inactive)
- viability [3]: 102% (inactive)
- viability [4]: 94.1% (inactive)
- viability [5]: 91.2% (inactive)
- differential viability (reversal) ([6]; H69AR cells + 2 uM doxorubicin): 11.8% (inactive)
- viability [6, 9]: 79.5%
- viability [6, 10]: 91.2%
- inhibition [7]: -3.55% (inactive)
- inhibition [8]: -1.45% (inactive)

SMILES: CCOC(=O)c1oc2ccccc2c1NC(=O)COC
- viability [1]: 108%
- Her2 level [2]: 91.5% (inactive)
- viability [3]: 108% (inactive)
- viability [4]: 99.5% (inactive)
- viability [5]: 102% (inactive)
- differential viability (reversal) ([6]; H69AR cells + 2 uM doxorubicin): 9.07% (inactive)
- viability [6, 9]: 93.2%
- viability [6, 10]: 102%
- inhibition [7]: -4.73% (inactive)
- inhibition [8]: -3.93% (inactive)

SMILES: CCc1ccccc1NC(=O)CN(c1cccc(OC)c1)S(C)(=O)=O
- viability [1]: 112%
- Her2 level [2]: 124% (inactive)
- viability [3]: 112% (inactive)
- viability [4]: 110% (inactive)
- viability [5]: 100% (inactive)
- differential viability (reversal) ([6]; H69AR cells + 2 uM doxorubicin): 14.6% (inactive)
- viability [6, 9]: 85.8%
- viability [6, 10]: 100%
- inhibition [7]: -4% (inactive)
- inhibition [8]: -7.74% (inactive)
